Values after ≈ are worked out from the molar mass of the structure shown.
Key:
Bacillus subtilis = test: Antibacterial activity against Bacillus subtilis NCTC 10400 after 16 hrs by microdilution method; type: functional; conditions: NCTC 10400, 16 h
In short: (§1)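 Broth microdilution in cation-adjusted Mueller-Hinton broth (20 mg/l Ca2+, 10 mg/L Mg2+), inoculum 5×10^5 CFU/mL. Compounds from DMSO stocks, final DMSO <1%, tested over 0.12–128 µg/ml. Incubated 37 °C and read visually after 16 h. MIC is the lowest concentration with no visible growth, determined at least twice and converted to µmol/L.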

Albumin [1] = target: T1, Albumin (Homo sapiens, UniProt P02768); test: Binding affinity to human serum albumin at 293K by fluorescence spectroscopic method; type: ADME; conditions: isolated protein
In short: (§2)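 Fatty acid-free HSA held at 5 × 10^-7 M in 30 mM PBS pH 7.38, titrated with compound DMSO stock at 0.5–8 molar equivalents (final DMSO ≤2%). Equilibrated 20 min after each addition. Fluorescence excitation 280 nm, emission 300–450 nm, PBS background subtracted. Quenching recorded at 293, 303 and 310 K and analysed by Stern-Volmer, molar ratio and van't Hoff treatment.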

Staphylococcus aureus [2] = test: Antibacterial activity against methicillin-sensitive Staphylococcus aureus NCTC 12981 after 16 hrs by microdilution method; type: functional; conditions: NCTC 12981, 16 h; in short: as §1
Albumin [3] = target: T1, Albumin; test: Binding affinity to human serum albumin assessed as change in enthalpy at 293K by Van't Hoff plot method; type: ADME; conditions: isolated protein; in short: as §2
Albumin [4] = target: T1, Albumin; test: Binding affinity to human serum albumin assessed as Gibbs free energy change at 310K by Van't Hoff plot method; type: ADME; conditions: isolated protein; in short: as §2
Albumin [5] = target: T1, Albumin; test: Binding affinity to human serum albumin assessed as Gibbs free energy change at 293K by Van't Hoff plot method; type: ADME; conditions: isolated protein; in short: as §2
Albumin [6] = target: T1, Albumin; test: Binding affinity to human serum albumin at 303K by Stern-Volmer plot method; type: ADME; conditions: isolated protein; in short: as §2
Albumin [7] = target: T1, Albumin; test: Binding affinity to human serum albumin at 293K by Stern-Volmer plot method; type: ADME; conditions: isolated protein; in short: as §2
Staphylococcus aureus [8] = test: Antibacterial activity against methicillin-resistant Staphylococcus aureus NCTC 13373 after 16 hrs by microdilution method; type: functional; conditions: NCTC 13373, 16 h
In short: (§3)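 Broth microdilution in cation-adjusted Mueller-Hinton broth (20 mg/l Ca2+, 10 mg/L Mg2+), inoculum 5×10^5 CFU/mL. Compounds in DMSO, solvent under 1% in well, tested over 0.12-128 µg/ml. […] Each determined at least twice; values converted to µmol/L.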

[9] = Acidity constant, pKa of the compound at 5 x 10^-5 M by UV/Vis spectrophotometric titration method; type: physicochemical
In short: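 Spectrophotometric titration at 20 ± 0.5 °C of a 5 × 10^-5 M working solution (ethanol, then 10 mM phosphate buffer pH 10.44, I = 0.1 M NaCl). Acidified stepwise with H3PO4 to pH ~4, with pH monitored continuously. UV/Vis spectra 210–600 nm against blank. pKa2 taken from the slope of the linearized absorbance equation. Three sets; mean ± 95% CI.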

Albumin [10] = target: T1, Albumin; test: Binding affinity to human serum albumin at 293K by Van't Hoff plot method; type: ADME; conditions: isolated protein; in short: as §2
Escherichia coli = test: Antibacterial activity against Escherichia coli NCTC 12241 after 16 hrs by microdilution method; type: functional; conditions: NCTC 12241, 16 h; in short: as §1
Albumin [11] = target: T1, Albumin; test: Binding affinity to human serum albumin at 310K by Van't Hoff plot method; type: ADME; conditions: isolated protein; in short: as §2
Albumin [12] = target: T1, Albumin; test: Binding affinity to human serum albumin assessed as change in entropy at 293K by Van't Hoff plot method; type: ADME; conditions: isolated protein; in short: as §2
Staphylococcus aureus [13] = test: Antibacterial activity against erythromycin-resistant Staphylococcus aureus RN4220 after 16 hrs by microdilution method; type: functional; conditions: RN4220, 16 h; in short: as §3
Albumin [14] = target: T1, Albumin; test: Binding affinity to human serum albumin at 310K by fluorescence spectroscopic method; type: ADME; conditions: isolated protein; in short: as §2
Staphylococcus aureus [15] = test: Antibacterial activity against Norfloxacin-resistant Staphylococcus aureus 1199B over-expressing NorA after 16 hrs by microdilution method; type: functional; in short: as §3
Albumin [16] = target: T1, Albumin; test: Binding affinity to human serum albumin assessed as Gibbs free energy change at 303K by Van't Hoff plot method; type: ADME; conditions: isolated protein; in short: as §2
Staphylococcus aureus [17] = test: Antibacterial activity against tetracycline/methicillin-resistant Staphylococcus aureus XU212 after 16 hrs by microdilution method; type: functional; conditions: XU212, 16 h; in short: as §3
Albumin [18] = target: T1, Albumin; test: Binding affinity to human serum albumin at 303K by Van't Hoff plot method; type: ADME; conditions: isolated protein; in short: as §2
Enterococcus faecalis = test: Antibacterial activity against Enterococcus faecalis NCTC 12697 after 16 hrs by microdilution method; type: functional; conditions: NCTC 12697, 16 h; in short: as §1
Staphylococcus aureus [19] = test: Antibacterial activity against Staphylococcus aureus EMRSA-15 after 16 hrs by microdilution method; type: functional; conditions: EMRSA-15, 16 h; in short: as §1
Albumin [20] = target: T1, Albumin; test: Binding affinity to human serum albumin at 310K by Stern-Volmer plot method; type: ADME; conditions: isolated protein; in short: as §2
Albumin [21] = target: T1, Albumin; test: Binding affinity to human serum albumin at 303K by fluorescence spectroscopic method; type: ADME; conditions: isolated protein; in short: as §2
[22] = Cytotoxicity against human MRC5 cells; type: cell-based
[23] = Octanol/phosphate buffer distribution co-efficient, log D of the compound at 7.4 by shake-flask method; type: physicochemical; conditions: pH 7.4
In short: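 Shake-flask partition between octanol and 10 mM phosphate buffer pH 7.4. Compound stock 5.0 × 10^-3 M in buffer-saturated octanol. Aqueous concentration measured spectrophotometrically against a calibration curve; octanol concentration taken by difference. Three octanol/buffer volume ratios; mean ± 95% CI.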

T1 sequence (P02768 whole entry): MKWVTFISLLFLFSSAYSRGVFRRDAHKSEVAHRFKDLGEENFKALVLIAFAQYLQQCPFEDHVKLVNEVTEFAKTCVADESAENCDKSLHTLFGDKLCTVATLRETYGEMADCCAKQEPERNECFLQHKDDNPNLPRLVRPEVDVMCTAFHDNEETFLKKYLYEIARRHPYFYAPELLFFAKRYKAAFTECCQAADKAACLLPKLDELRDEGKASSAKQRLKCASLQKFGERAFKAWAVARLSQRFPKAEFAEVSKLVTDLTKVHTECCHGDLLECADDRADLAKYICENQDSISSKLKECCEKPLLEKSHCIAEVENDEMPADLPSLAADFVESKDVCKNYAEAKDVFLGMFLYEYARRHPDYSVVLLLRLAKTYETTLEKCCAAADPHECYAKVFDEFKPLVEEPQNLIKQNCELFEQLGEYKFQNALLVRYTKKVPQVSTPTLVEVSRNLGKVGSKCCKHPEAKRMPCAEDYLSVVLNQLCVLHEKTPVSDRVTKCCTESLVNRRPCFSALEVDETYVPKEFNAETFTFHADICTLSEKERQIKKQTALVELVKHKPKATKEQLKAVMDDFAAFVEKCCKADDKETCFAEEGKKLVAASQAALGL

## O=C(O)/C(O)=C/C(=O)c1cc(C2CCCCC2)ccc1C1CCCCC1
Bacillus subtilis
  MIC: 125 µM (≈ 44.6 µg/mL)
Albumin [1]
  logKb: 7.02
Staphylococcus aureus [2]
  MIC: 11 µM (≈ 3.92 µg/mL)
Albumin [3]
  deltaH: -1.59 kcal/mol
Albumin [4]
  deltaG: -8.75 kcal/mol
Albumin [5]
  deltaG: -8.36 kcal/mol
Albumin [6]
  KSV: 1.6 ×10⁶ /M
  Ka: 1.02 ×10⁶ /M
  Kq: 2.26 ×10¹⁴ /M/s
Albumin [7]
  KSV: 1.72 ×10⁶ /M
  Ka: 1.06 ×10⁶ /M
  Kq: 2.42 ×10¹⁴ /M/s
Staphylococcus aureus [8]
  MIC: 11 µM (≈ 3.92 µg/mL)
[9]
  pKa at 50 µM: 7.56
Albumin [10]
  lnK: 14.36 M⁻¹
Escherichia coli
  MIC: > 128 µg/mL
Albumin [11]
  lnK: 14.21 M⁻¹
Albumin [12]
  deltaS: 96.76 J/mol/K
Staphylococcus aureus [13]
  MIC: 11 µM (≈ 3.92 µg/mL)
Albumin [14]
  logKb: 6.75
Staphylococcus aureus [15]
  MIC: 11 µM (≈ 3.92 µg/mL)
Albumin [16]
  deltaG: -8.6 kcal/mol
Staphylococcus aureus [17]
  MIC: 11 µM (≈ 3.92 µg/mL)
Albumin [18]
  lnK: 14.29 M⁻¹
Enterococcus faecalis
  MIC: 6 µM (≈ 2.14 µg/mL)
Staphylococcus aureus [19]
  MIC: 22 µM (≈ 7.84 µg/mL)
Albumin [20]
  KSV: 1.48 ×10⁶ /M
  Ka: 0.95 ×10⁶ /M
  Kq: 2.09 ×10¹⁴ /M/s
Albumin [21]
  logKb: 6.84
[22]
  IC90: 30 µM
[23]
  logD: 2.6

Source: ChEMBL document CHEMBL4138171, “Design, synthesis and biological evaluation of novel aryldiketo acids with enhanced antibacterial activity against multidrug resistant bacterial strains” (Eur J Med Chem, 2018)
